In PMC8485830 (ChemistryOpen, 2021) one finds IC50 data, which are given here for two compounds.

What all share (experiment): activity assay, unused NAD+ converted to a fluorescent compound
Type in all cases: biochemical

The target in one experiment is T1, PARP12 (Homo sapiens, UniProt Q9H0J9).
T1 sequence (Q9H0J9 489-684 limits assumed): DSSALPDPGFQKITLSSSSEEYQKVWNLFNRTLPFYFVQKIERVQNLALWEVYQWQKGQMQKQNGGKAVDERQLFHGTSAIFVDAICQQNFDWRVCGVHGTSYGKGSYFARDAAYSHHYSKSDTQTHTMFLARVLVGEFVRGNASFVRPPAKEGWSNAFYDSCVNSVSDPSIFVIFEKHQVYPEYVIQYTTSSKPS
The procedure, abridged:
(§1)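 Human PARP12 or PARP16 carrying an N-terminal His tag was expressed in E. coli Rosetta2 (DE3) in autoinduction TB medium, overnight at 18 °C. It was purified by Ni-affinity and size-exclusion chromatography, then the His tag was cleaved with TEV protease. Unused NAD+ was converted to a fluorescent compound. Test compound was given in half-log dilutions, in quadruplicate. IC50 came from a four-variable sigmoidal dose–response fit.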

In the next experiment the target is T2, PARP16 (Homo sapiens, UniProt Q8N5Y8).
T2 sequence (Q8N5Y8 5-279 limits assumed): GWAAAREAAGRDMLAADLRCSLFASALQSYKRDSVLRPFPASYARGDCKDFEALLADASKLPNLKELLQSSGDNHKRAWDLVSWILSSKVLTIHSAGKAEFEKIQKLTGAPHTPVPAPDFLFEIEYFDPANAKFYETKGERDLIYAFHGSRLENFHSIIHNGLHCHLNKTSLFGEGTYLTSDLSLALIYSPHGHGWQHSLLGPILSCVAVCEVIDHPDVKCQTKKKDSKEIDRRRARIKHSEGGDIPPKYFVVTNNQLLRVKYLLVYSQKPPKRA
In short, it runs like this: as §1

The target in the next experiment is T3, PARP3 (Homo sapiens, UniProt Q9Y6F1).
T3 sequence (Q9Y6F1 1-533): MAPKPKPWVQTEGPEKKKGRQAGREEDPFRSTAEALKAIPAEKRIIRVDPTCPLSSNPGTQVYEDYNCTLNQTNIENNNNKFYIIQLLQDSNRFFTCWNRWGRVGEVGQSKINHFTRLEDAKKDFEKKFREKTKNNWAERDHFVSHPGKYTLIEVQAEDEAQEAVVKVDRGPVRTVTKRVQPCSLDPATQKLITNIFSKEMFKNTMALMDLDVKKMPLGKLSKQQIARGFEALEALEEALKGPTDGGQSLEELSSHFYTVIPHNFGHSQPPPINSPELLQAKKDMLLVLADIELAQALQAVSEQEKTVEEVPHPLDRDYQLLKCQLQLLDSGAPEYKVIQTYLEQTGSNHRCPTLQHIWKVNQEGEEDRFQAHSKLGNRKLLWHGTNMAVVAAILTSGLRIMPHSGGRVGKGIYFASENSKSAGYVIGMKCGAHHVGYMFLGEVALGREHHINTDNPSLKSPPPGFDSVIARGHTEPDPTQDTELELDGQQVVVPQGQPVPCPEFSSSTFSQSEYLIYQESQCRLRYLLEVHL
In short, it runs like this:
(§2)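 PARP3 or PARP4 was expressed as an N-terminal His-tag construct in E. coli Rosetta2 (DE3) in autoinduction TB medium, overnight at 18 °C. It was purified by Ni-affinity followed by size-exclusion chromatography. Activity was read by converting residual NAD+ to a fluorescent product. Inhibitor was tested as half-log dilutions, with reactions in quadruplicate. IC50 was fitted with a four-variable sigmoidal dose–response curve.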

Another experiment has as its target T4, PARP4 (Homo sapiens, UniProt Q9UKK3).
T4 sequence (Q9UKK3 242-573 limits assumed): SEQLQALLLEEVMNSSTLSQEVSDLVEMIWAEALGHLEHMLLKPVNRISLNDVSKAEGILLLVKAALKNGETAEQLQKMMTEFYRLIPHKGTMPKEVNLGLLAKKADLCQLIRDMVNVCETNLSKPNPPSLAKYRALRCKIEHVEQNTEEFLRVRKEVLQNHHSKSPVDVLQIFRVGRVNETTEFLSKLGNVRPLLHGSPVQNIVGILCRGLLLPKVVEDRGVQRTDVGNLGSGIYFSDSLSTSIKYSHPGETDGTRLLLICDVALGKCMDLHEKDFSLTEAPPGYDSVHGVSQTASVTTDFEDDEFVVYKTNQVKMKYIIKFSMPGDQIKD
The procedure, abridged:
as §2

In the case of `N#Cc1ccc(Oc2ccc(C(N)=O)cc2)cc1` [compound 10, 4‐(4‐cyanophenoxy)benzamide], the IC50 was greater than 10 µM on PARP12, greater than 10 µM at PARP16, greater than 100 µM against PARP3 and greater than 100 µM on PARP4.
As for `NC(=O)c1ccc(Oc2cccc(C(N)=O)c2)cc1` [compound 20, 3‐(4‐carbamoylphenoxy)benzamide], the IC50 against PARP12 was greater than 10 µM; against PARP16, greater than 10 µM; at PARP3, greater than 100 µM; against PARP4 it was 7 µM.
